Source: PubChem BioAssay
PGC1a acetyl inh: lowers PGC1a acetylation signal in U2OS cells; AlphaScreen anti-acetyl-lysine; with virally co-expressed GCN5 acetyltransferase; inhibition, % at 15.6 µM; 350,000 compounds, 0.17% hits; AID 651687;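 active = every replicate shows inhibition of at least 40%; inconclusive = mean inhibition at least 40% but some replicate below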;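 note: 0% = neutral control wells and 100% = positive control wells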
CFTR F508del cor: correctors of CFTR F508del function in bronchial epithelial cells; AID 720511; CFBE cells, YFP halide quenching; stimulated with forskolin plus potentiator P3; % fluorescence drop versus neutral controls; 350,000 compounds, 0.36% hits; activity (quench increase), % at 7.58 µM;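 active = mean added fluorescence quench of at least 8% versus neutral control, with both replicates also reaching 8%; inconclusive = only one of the mean or replicate conditions met; inactive = mean below 8% and not both replicates reaching 8%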;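 note: cells transiently co-express mutant CFTR-F508del with the halide-sensitive YFP; corrector assay measuring rescue of mutant channel to the surface after 24 h compound exposure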
DENV2 CPE rescue: protects cells from dengue virus 2 cytopathic effect; DENV2-infected cells, cytopathic effect rescue, plate reader; CPE inhibition, % at 9.99 µM; 350,000 compounds, 1.7% hits; in the data active = CPE inhibition above about 20%, passing the limit was not always enough; inconclusive = no clear call, values can overlap the other calls; tested in BHK-21 cells;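 note: 0% = median of neutral control wells and 100% = median of positive control wells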
Cneo AK release: causes C. neoformans cell lysis | adenylate kinase release luminescence, 4 h; normalised: neutral wells 0, clomiphene wells 100 | lysis activity, % at 15 µM | 360,000 compounds, 0.2% hits;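 active = mean lysis activity across replicates of at least 80%, whatever share of replicates individually reach that level; inactive = mean lysis activity below 80%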
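Material – log-phase Cryptococcus neoformans yeast cells · Input – 5 × 10^6 yeast cells/mL · Medium – fresh YPD growth medium · Doses – single compound concentration per well · Timing – static 4 h at 37 °C with compound, 1 h detection · Detection – adenylate kinase release luminescence · Read-out – signal increase indicating cell lysis · Control set – Clomiphene as positive lysis control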
FN deposit inh: fibronectin deposition inhibition; 350,000 compounds, 0.086% hits; inhibition, % at 12.6 µM; AID 743247; AH1F fibroblasts, Alexa488-fibronectin deposition fluorescence, overnight;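 active = mean inhibition across replicates of 30% or more, regardless of how many single replicates reach that level; inconclusive = mean under 30% yet at least half of replicates reach 30%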;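 note: positive control wells lacked labelled fibronectin entirely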
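Schedule: 1 h cell adhesion before compound, then overnight fibronectin incubation; test system: AH1F fibroblast monolayer depositing Alexa488-labelled fibronectin into matrix; quantity: 10000 AH1F cells per well; probe or stimulus: fluorescent fibronectin at 24 nM final; signal: fluorescence, ex 485 nm, em 525 nm; evaluation: percent inhibition as loss of matrix-bound fibronectin fluorescence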
XiGFP reactiv: X-chromosome reactivation activator; activation, % at 7.58 µM; XiGFP mouse fibroblasts, % GFP-positive cells imaging, 3 d; cells co-treated with 5-aza-dC sensitizer; scaled so ellipticine positive control = 100%; 360,000 compounds, 0.055% hits;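 active = mean normalized replicate activation at least 10% and every replicate at or above 10%; inconclusive = only one of the two criteria met; inactive = mean below 10% and not all replicates reach 10%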;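 note: 0% = median of on-plate neutral control wells and 100% = ellipticine 6 µM median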
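assay system = SV40-immortalized XiGFP fibroblast cells, line 68-5-11 | buffer or medium = DMEM plus 5-aza-dC sensitizer | doses = single-point pinned compound dosing | times = 3-day compound exposure, then 15 min fixation at room temperature | benchmarks = positive control ellipticine, 6 µM final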
The depositor's hits bear a star; u = inconclusive; x = no result given; ! = not active in a repeat. In the library only some 1.9% were active in any assay of this set; here they are far more common.

SMILES	PGC1a acetyl inh	CFTR F508del cor	DENV2 CPE rescue	Cneo AK release	FN deposit inh	XiGFP reactiv
CC(C)NC(=O)N[C@H]1CC[C@@H](CCn2cc(-c3ccc(F)cc3)nn2)O[C@H]1CO	5	0	0	1	x	-1
CCCCc1nc(Cl)c(CO)n1Cc1ccc(-c2ccccc2-c2nn[nH]n2)cc1	0	8.1*	-1	1	1	0
C[C@@H]1CN([C@@H](C)CO)C(=O)Cc2cc(NC(=O)Nc3ccc4c(c3)OCO4)ccc2O[C@H]1CN(C)C(=O)Nc1ccc(F)cc1	-2	0	45*	0	x	0
CN(C)CC(=O)N[C@H]1C=C[C@@H](CC(=O)NCCN2CCCCC2)O[C@@H]1CO	-4	2	59*	-1	14	0
CN1CCN(Cc2cc(Cl)c3cccnc3c2OC(=O)c2cccs2)CC1	x	x	x	-4	-3	2
Cn1c(=O)c2cc(S(=O)(=O)NCCC(=O)NCc3ccccc3Cl)ccc2n(C)c1=O	47*	x	x	-1	3	x
COc1cc(NC(=O)c2nccnc2N)cc(C(=O)Nc2cccc(C(F)(F)F)c2)c1	x	3	1	-3	13	0
CN(C)c1ccc2c(c1)[C@H]1C[C@H](CC(=O)N3CCCCC3)O[C@H](CO)[C@H]1O2	x	-2	-3	x	-6	0
COc1cccc(-c2ccc([C@H]3[C@@H](CO)N4CCCCN(Cc5cncnc5)C[C@H]34)cc2)c1	-1	3	38*	-2	x	0
CC(=O)N1[C@@H]2CN(C(=O)NC(C)C)C[C@H]1C2c1ccc(Br)cc1 (stereo partly drawn)	x	x	x	x	-23	0
COc1ccc(S(=O)(=O)N(C)C[C@H]2OCCCC[C@H](C)Oc3ccc(N(C)C)cc3C(=O)N([C@H](C)CO)C[C@@H]2C)cc1	1	3	23*!	-1	-9	0
Cc1noc(C)c1S(=O)(=O)Nc1ccc2c(c1)C(=O)N([C@@H](C)CO)C[C@@H](C)[C@H](CN(C)Cc1ccc(Oc3ccccc3)cc1)O2	2	-1	-2	1	x	0
COc1ccc(N(C(=O)c2snc(C(N)=O)c2N)C(C(=O)NC2CCCC2)c2ccc3ncccc3c2)cc1 (stereo not drawn)	7	0	1	2	-2	0
COc1ccc2c3c([nH]c2c1)[C@H](CO)N(C(=O)CN1CCOCC1)CC31CN(Cc2ccccc2)C1	5	-2	52*	x	13	0
COc1ccc(/C=C2\SC(=O)N(CC(=O)Nc3cccnc3)C2=O)cc1OC	-7	x	23*	-1	x	0
CCCNC(=O)N(C)C[C@@H]1Oc2cc(C#C[C@H](C)O)ccc2S(=O)(=O)N([C@H](C)CO)C[C@H]1C	-10	3	1	5	11	0
Cc1ccc(S(=O)(=O)N(C)C[C@H]2Oc3ccc(NC(=O)CCC(F)(F)F)cc3C(=O)N([C@H](C)CO)C[C@@H]2C)cc1	48*	3	29*	46	-5	0
COc1ccc(S(=O)(=O)N(C)C[C@@H]2Oc3c(NS(=O)(=O)c4ccccc4)cccc3C(=O)N([C@H](C)CO)C[C@H]2C)cc1	x	-2	x	x	x	x
Cc1ccc(OCc2ccc(-c3ccccc3)cc2)c([N+](=O)[O-])n1	-12	-2	36*	0	-2	1
C/C=C/c1ccc([C@@H]2[C@@H](CO)N3CCCCN(C(=O)Nc4ccc(OC)cc4)C[C@H]23)cc1	7	3	5	102*	x	0
Cc1oc2cc3oc(=O)c(CCC(=O)NCCCn4ccnc4)c(C)c3cc2c1C	-19	3	21*	3	x	x
CC(C)CCn1c2ccccc2c2cc(CC(N)=O)ccc21	x	-7	29*	x	1	0
CC(=O)N1[C@H](CO)[C@@H](c2ccccc2)C12CN(Cc1nccs1)C2	3	-1	3	x	x	0
O=C(NCC[C@H]1CC[C@H](NS(=O)(=O)c2ccc(F)cc2)[C@@H](CO)O1)c1ccc2c(c1)OCO2	8	-1	4	102*	-11	1
CCNC(=O)Cc1ccc(S(=O)(=O)N2CCOCC2)s1	x	2	u	0	-4	0
SMILES	PGC1a acetyl inh	CFTR F508del cor	DENV2 CPE rescue	Cneo AK release	FN deposit inh	XiGFP reactiv
COc1ccc(NC(=O)Nc2ccc3c(c2)C(=O)N([C@H](C)CO)C[C@@H](C)[C@H](CN(C)S(=O)(=O)c2ccccc2)OCCCC[C@H](C)O3)cc1	-9	0	30*	-11	-8	0
O=C(Nc1ccc(F)cc1)N1CCCCN2[C@H](CO)[C@H](c3ccc(-c4cccc(F)c4)cc3)[C@H]2C1	-6	7	-24	3	x	0
COc1ccc(C2=NOC(C(=O)NCc3ccccc3)C2)cc1 (stereo not drawn)	-3	11*	1	-1	x	x
CCOc1cc(/C=N/N=C(N)N)ccc1OCc1ccc(Cl)cc1	56*	x	-2	-2	9	0
O=C(C[C@H]1CC[C@@H](NS(=O)(=O)c2ccc(F)cc2)[C@H](CO)O1)NC1CCCCC1	-6	1	0	0	-12	0
COc1cccc(-c2ccc3c(c2)[C@@H]2[C@@H](CCN2C(=O)Nc2ccccc2OC)[C@@H](CO)N3C)c1	11	3	29*	4	-9	1
CCOC(=O)N1CCC(NC(=O)c2cc(S(=O)(=O)N3CCc4ccccc43)cn2C)CC1	5	x	x	-2	-5	x
CC(C)c1cn(CC[C@H]2CC[C@H](NC(=O)C3CC3)[C@H](CO)O2)nn1	-7	1	62*	-21	-19	0
CCN1/C(=C2\SC(=S)N(Cc3ccccc3)C2=O)Sc2ccccc21	x	x	6	x	4	1
O=C(C[C@@H]1C=C[C@H](NC(=O)c2ccc(F)cc2)[C@H](CO)O1)NCc1ccncn1	-21	0	16	1	-8	-1
CCCCC[C@H]1CN(CCc2ccccc2)C(=O)[C@@H]1CC(=O)NCc1ccc(OC)cc1	-3	2	24*	0	-2	0
CO[C@@H]1CN(C)C(=O)c2ccc(NC(=O)c3ccccc3F)cc2OC[C@@H](C)N(C(=O)c2ccccc2F)C[C@H]1C	6	0	-4	-4	4	0
